Laboratory results from PubChem BioAssay AID504383 (The Scripps Research Institute Molecular Screening Center, 2011).
Hit rate of the full screen: of about 2,500 compounds, about 1,200 (48%) were called active. So high a share suggests a set chosen from earlier hits. The list shows a part of the results. Values without a mark were called inactive.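 How the source made its calls: active means mean activation above the low control average plus 3 SD, as set in the primary screen (cut at about 12% in these data); inactive means the rest.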

Each compound was assayed against Troponin I, cardiac muscle (Homo sapiens) + Troponin T, cardiac muscle (Homo sapiens) + Troponin C, slow skeletal and cardiac muscles (Homo sapiens) (UniProt P19429+P45379+P63316) (assay: cardiac RTF calcium sensitivity activators, confirmation, biochemical, IANBD-TnC fluorescence, triplicate (AID 504383;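 further: 0% = DMSO at 0.472 mM calcium and 100% = DMSO at 2.9 mM calcium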)). Settings: IANBD-labeled cardiac RTF, Ca2+ sensitivity fluorescence; at 7.2 µM; hits give high values; scaled from EC20 to saturating calcium; tested at EC20 calcium, 0.472 mM.
Method in brief: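 Assay system: labelled regulated thin filament protein complex; schedule: 15 min compound incubation with filaments at 25 °C; benchmarks: low control EC20 calcium, high control EC100 calcium; reagent: Ca2+ 0.472 mM, EC20 level; doses: one dose, 7.2 µM nominal; evaluation: fluorescence gain scaled between EC20 and EC100 calcium controls; signal: filament fluorescence intensity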

Row | Structure (SMILES) | activation
1 | COc1cc2c3nnc(-c4ccc(F)cc4)c-3cn(Cc3cccc(C)c3)c2cc1OC | 11.1%
2 | CC1CCN(c2ccc(NC(=O)c3cccnc3)cc2)CC1 | 19.8% (active)
3 | Cc1ccc(C(=O)NCC(=O)OCC(=O)c2ccc(Cl)s2)cc1 | 232% (active)
4 | Cc1ccc(C2NC(=O)c3c(sc4c3CCN(C)C4)N2)s1 (stereo unspecified) | 5.94%
5 | CCCC(CCC(=O)Nc1ccc(S(N)(=O)=O)cc1)C(=O)O (stereo unspecified) | 8.1%
6 | COc1ccc(/C=C2\SC(=O)NC2=S)cc1OC | 7.81%
7 | CCOc1ccc(C(=O)NCC(=O)N2CCC3CCCCC3C2)cc1OCC (stereo unspecified) | 167% (active)
8 | CN(C)c1ccc(/C=C/C(=O)c2c(O)c3ccccc3oc2=O)cc1 | 12.3% (active)
9 | O=C(C1=NN(c2ccccc2)C2C(=O)N(c3ccccc3)C(=O)C12)c1ccccc1 (stereo unspecified) | 3.95%
10 | COCCNC(=O)/C(C#N)=C/c1ccc(N2CCOCC2)o1 | 9.29%
11 | Cc1ccccc1-n1c(=O)n(CCc2ccccc2)c(=O)c2[nH]cnc21 | 8.97%
12 | CCC1(C)COC(c2ccc(OC)c(OC)c2)OC1 (stereo unspecified) | 1.48%
13 | COCCN(C(=S)Nc1cccc(OC)c1)C1CCN(C(C)=O)CC1 | 12.8% (active)
14 | CC(C)Cn1c(N)c(C(=O)COC(=O)c2cc(F)cc(F)c2)c(=O)n(C)c1=O | 225% (active)
15 | CCn1c(CSCc2ccccc2)n[nH]c1=S | 15.7% (active)
16 | COc1cc(/C=N\NC(=O)CC(=O)NCCc2ccccc2)ccc1O | 7.55%
17 | CC(=O)Nc1ccc(N2C(=O)CSC2c2ccc(F)cc2)cc1 (stereo unspecified) | 81.7% (active)
18 | CC1(C)C2CCC(C2)C1(C)N=C1OC(CCl)CS1 (stereo unspecified) | 3.58%
19 | CCN1CC=C2C(C#N)=C(N)C(C#N)(C#N)C(c3cc(Cl)ccc3Cl)C2C1 (stereo unspecified) | 253% (active)
20 | CCN1C(=O)/C(=C/N2CCc3ccccc32)SC1=S | 50% (active)
21 | CCCCCCNC(=O)C(C#N)c1nc2ccccc2nc1N1CCCC1 (stereo unspecified) | 5.18%

Row | Structure (SMILES) | activation
22 | Oc1sc(C=Nc2ccccc2)c2ccccc12 | 12.9% (active)
23 | Cn1nc(NC(=O)C2CCC2C(=O)O)c2c(F)cccc21 (stereo unspecified) | 52.9% (active)
24 | CN1CCN(CCNC(=O)Nc2ccc(Cl)cc2)CC1 | 13.4% (active)
25 | CCOC(=O)C1=C(C)N=c2s/c(=C\c3ccc(OCC(=O)O)cc3)c(=O)n2C1c1ccc(Cl)cc1 (stereo unspecified) | 14.5% (active)
26 | O=C(N/N=C/c1cc([N+](=O)[O-])ccc1N1CCNCC1)c1ccc([N+](=O)[O-])cc1 | 19% (active)
27 | O=C(C1CCN(Cc2ccc(OCc3ccccc3)cc2)CC1)N1CCCC1 | -1.48%
28 | COc1ccc(-c2c3c(=O)n(C)c(=O)n(C)c3cn2-c2cccc(OC)c2)cc1 | 1.1%
29 | Cc1cc(C)n2nc(C(=O)N3CCCC(Nc4ccc(C(C)C)cc4)C3)cc2n1 (stereo unspecified) | 11.9% (active)
30 | COC(=O)c1ccc(S(=O)(=O)N2CCC(O)CC2)n1C | 30.3% (active)
31 | Cc1ccc2nc3nc(NCC4CCCO4)c(C(=O)NC4CCCC4)cc3c(=O)n2c1 (stereo unspecified) | 12.9% (active)
32 | CCCCn1c(N)c(N(CC(C)C)C(=O)Cc2ccc(S(=O)(=O)N3CCOCC3)s2)c(=O)[nH]c1=O | 8.87%
33 | CCCCc1ccc(NC(=O)c2cnccn2)cc1 | 22.1% (active)
34 | CCCCCCn1c(=O)[nH]c2nc3cc(N)c(C)cc3nc2c1=O | 158% (active)
35 | Cc1ccc(S(=O)(=O)c2c(N)n(Cc3ccco3)c3nc4ccccc4nc23)cc1 | 8.53%
36 | CS(=O)(=O)Nc1nc2n(n1)C(c1ccccc1)C=C(c1ccc(Br)cc1)N2 (stereo unspecified) | 35.8% (active)
37 | COc1ccc(-c2csc(N3CCN(c4cc5c(cc4Cl)nc(-c4ccncc4)n5CCOCCO)CC3)n2)cc1 | 2.85%
38 | COc1ccc(N=C(N)N=C(N)N)c(OC)c1 | 7.88%
39 | CC1=C/C(=C\C=C(C#N)C#N)N(C)c2ccccc21 | 8.37%
40 | CCc1ccc(C(=O)NNC(=O)c2cccc(N3C(=O)CCC3=O)c2)cc1 | 34.6% (active)
41 | CC1(C)CC2CC(C)(CN2CC(=O)C(C#N)c2ccccc2)C1 (stereo unspecified) | 7.07%
42 | Cc1ccc(-c2nc3sc(C#N)c(N)n3c(=O)c2C#N)cc1 | 6.97%

Row | Structure (SMILES) | activation
43 | COc1ccccc1C(=O)Oc1ccc2c(c1)O/C(=C\c1ccncc1)C2=O | 31.6% (active)
44 | COc1ccc(OC)c(NC(=O)NCCc2cccc(Cl)c2)c1 | 5.54%
45 | CCOc1ccccc1C1C(C#N)=C(N)SC(N)=C1C#N | 5.25%
46 | CCN(CC)c1ccc2c(c1)OC(N)=C(C#N)C2c1cccnc1 (stereo unspecified) | 15.4% (active)
47 | CC(C)C(=O)COc1c2occc2cc2ccc(=O)oc12 | 1.65%
48 | O=[N+]([O-])c1cc(-c2ccn[nH]2)ccc1Cl | 10.1%
49 | O=C(Cn1cnc2c(cnn2-c2ccccc2)c1=O)Nc1ccc(S(=O)(=O)N2CCOCC2)cc1 | 31% (active)
50 | CCN(CC)c1ccc2cc(C(=O)NCc3ccc(F)cc3)c(=N)oc2c1 | 54.1% (active)
51 | CCN(CC)c1ccc(C=Nc2cc(C)ccc2C)c(O)c1 | 15.7% (active)
52 | CC(C)OC(=O)CC(=O)CSc1nc(-c2ccc(F)cc2)cc(-c2ccccc2)c1C#N | 38.9% (active)
53 | COC(=O)c1cc2c(=O)c3ccccc3oc2nc1/C=C/N(C)C | 5.31%
54 | Fc1ccc(CN2CC[C@H]3C=CCc4cccc(c43)C2)cc1 | 144% (active)
55 | Cc1ccsc1C1NC(=O)c2c(sc3c2CCN(C)C3)N1 (stereo unspecified) | 63.1% (active)
56 | C=CCN1C=CC(=C/C=C(/C#N)C(=O)OCC)C=C1 | 4.84%
57 | Nc1cccc2c1C(=O)N(c1ccccc1)C2=O | 7.13%
58 | Cc1ccc(/C=C2/SC(=O)NC2=S)o1 | 29.6% (active)
59 | Cc1nnc(N2CCOCC2)c2nn(-c3cccc(Cl)c3)c(C)c12 | 4.95%
60 | Cc1ccc(-c2noc(-c3c(C)noc3C)n2)cc1 | 9.16%
61 | Cc1c(C)[n+](=O)c(-c2ccc(Br)cc2)c(C)n1[O-] | 1060% (active)
